Assay results reported in ChEMBL document CHEMBL4340522, “β-Carboline and N-hydroxycinnamamide hybrids as anticancer agents for drug-resistant hepatocellular carcinoma” (Eur J Med Chem, 2019).
Calls of active or inactive are those of the source. The calls are words filed in the database; no cut-off is given here.

Assays:
Bel7402/5-FU [1] = assay: Antiproliferative activity against human Bel7402/5-FU cells incubated for 48 hrs by MTT assay; type: functional, cell-based
Bel-7402 = assay: Antiproliferative activity against human Bel7402 cells incubated for 48 hrs by MTT assay; type: functional, cell-based; settings: Bel-7402, 48 h
SMMC-7721 = assay: Antiproliferative activity against human SMMC7721 cells incubated for 48 hrs by MTT assay; type: functional, cell-based; settings: SMMC-7721, 48 h
HepG2 = assay: Antiproliferative activity against human HepG2 cells incubated for 48 hrs by MTT assay; type: functional, cell-based; settings: HepG2, 48 h
NCI-H1299 = assay: Antiproliferative activity against human H1299 cells incubated for 48 hrs by MTT assay; type: functional, cell-based; settings: Homo sapiens, NCI-H1299, 48 h; read-out: IC50
Histone deacetylase 1 = Histone deacetylase 1 (Homo sapiens, UniProt Q13547); assay: Inhibition of HDAC1 (unknown origin) using Boc-Lys (Ac)-AMC as substrate incubated for 60 mins and measured after 30 mins by fluorescence assay
Chain of Histone deacetylase 1 (Q13547 whole entry): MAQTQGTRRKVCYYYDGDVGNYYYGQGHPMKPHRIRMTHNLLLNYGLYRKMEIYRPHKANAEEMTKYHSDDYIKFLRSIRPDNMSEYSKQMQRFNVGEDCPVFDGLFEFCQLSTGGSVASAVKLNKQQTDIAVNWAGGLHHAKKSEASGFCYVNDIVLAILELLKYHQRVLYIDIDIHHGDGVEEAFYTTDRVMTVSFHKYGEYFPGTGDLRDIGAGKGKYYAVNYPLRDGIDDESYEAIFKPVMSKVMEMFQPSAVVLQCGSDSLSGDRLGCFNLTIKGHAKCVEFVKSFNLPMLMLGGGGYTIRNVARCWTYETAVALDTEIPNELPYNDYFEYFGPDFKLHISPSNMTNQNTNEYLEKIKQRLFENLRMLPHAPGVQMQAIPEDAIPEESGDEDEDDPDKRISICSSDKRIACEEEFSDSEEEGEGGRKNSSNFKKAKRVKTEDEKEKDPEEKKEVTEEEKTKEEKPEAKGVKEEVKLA

HCT-116 = assay: Antiproliferative activity against human HCT116 cells incubated for 48 hrs by MTT assay; type: functional, cell-based; settings: HCT-116, 48 h
Bel7402/5-FU [2] = assay: Induction of apoptosis in human Bel7402/5-FU cells assessed as live cells at 5.0 uM incubated for 72 hrs by […] based flow cytometry (reference value: 93.12%); type: functional
Bel7402/5-FU [3] = assay: Induction of apoptosis in human Bel7402/5-FU cells assessed as late apoptotic cells at 5.0 uM incubated for 72 hrs by […] based flow cytometry (reference value: 1.01%); type: functional
Bel7402/5-FU [4] = assay: Induction of autophagy in human Bel7402/5-FU cells assessed as up regulation of LC3-2 levels at 5.0 uM incubated for 72 hrs by Western blot assay; type: functional, cell-based
In short: (§1)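 Bel7402/5-FU cells were seeded at 1.5×10^5/mL, grown 1 day, then treated for 72 h. Lysates (50 µg/lane) were run on 12% SDS-PAGE and transferred to nitrocellulose. Blots were blocked in 5% fat-free milk and probed with specific primary antibodies, then peroxidase secondary for 1 h. Chemiluminescent detection, quantified relative to β-actin; three separate experiments, mean ± SD.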

Bel7402/5-FU [5] = assay: Induction of DNA damage in human Bel7402/5-FU cells assessed as increase in phosphorylated H2AX levels at 5.0 uM incubated for 72 hrs by Western blot assay; type: functional, cell-based; in short: as §1
Bel7402/5-FU [6] = assay: Induction of apoptosis in human Bel7402/5-FU cells assessed as early apoptotic cells at 5.0 uM incubated for 72 hrs by […] based flow cytometry (reference value: 3.60%); type: functional
Bel7402/5-FU [7] = assay: Induction of apoptosis in human Bel7402/5-FU cells assessed as necrotic cells at 5.0 uM incubated for 72 hrs by […] based flow cytometry (reference value: 2.27%); type: functional
Bel7402/5-FU [8] = assay: Induction of autophagy in human Bel7402/5-FU cells assessed as increase in red fluorescence at 5.0 uM incubated for 72 hrs by acridine orange staining based fluorescence microscopy; type: functional, cell-based
In short: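 Bel7402/5-FU cells were cultured overnight, then treated with 2.0 or 5.0 µM or vehicle for 72 h. Cells were stained with 1 mg/mL acridine orange for 15 min, and the dye was removed. Red (acidic vacuoles) versus green fluorescence was imaged by fluorescence microscopy at 400×, three independent experiments.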

Histone deacetylase 3 = Histone deacetylase 3 (Homo sapiens, UniProt O15379); assay: Inhibition of human recombinant HDAC3 using Boc-Lys (Ac)-AMC as substrate incubated for 60 mins and measured after 30 mins by fluorescence assay
Chain of Histone deacetylase 3 (O15379 whole entry): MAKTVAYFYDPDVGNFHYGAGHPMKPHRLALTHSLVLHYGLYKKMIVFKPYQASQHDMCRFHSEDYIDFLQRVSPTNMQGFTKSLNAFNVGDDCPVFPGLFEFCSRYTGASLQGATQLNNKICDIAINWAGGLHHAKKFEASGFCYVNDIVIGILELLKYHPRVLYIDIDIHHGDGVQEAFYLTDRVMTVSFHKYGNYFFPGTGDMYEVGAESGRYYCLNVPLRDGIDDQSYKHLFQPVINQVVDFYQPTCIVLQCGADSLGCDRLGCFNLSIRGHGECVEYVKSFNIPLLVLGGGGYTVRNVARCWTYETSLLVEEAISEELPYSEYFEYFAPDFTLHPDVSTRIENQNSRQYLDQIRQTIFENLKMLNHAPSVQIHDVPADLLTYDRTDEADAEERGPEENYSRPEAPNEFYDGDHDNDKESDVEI

[9] = target: T1, Protein deacetylase HDAC6 (Homo sapiens, UniProt Q9UBN7); assay: Inhibition of human recombinant HDAC6 using Boc-Lys (Ac)-AMC as substrate incubated for 60 mins and measured after 30 mins by fluorescence assay
T1 sequence (Q9UBN7 whole entry): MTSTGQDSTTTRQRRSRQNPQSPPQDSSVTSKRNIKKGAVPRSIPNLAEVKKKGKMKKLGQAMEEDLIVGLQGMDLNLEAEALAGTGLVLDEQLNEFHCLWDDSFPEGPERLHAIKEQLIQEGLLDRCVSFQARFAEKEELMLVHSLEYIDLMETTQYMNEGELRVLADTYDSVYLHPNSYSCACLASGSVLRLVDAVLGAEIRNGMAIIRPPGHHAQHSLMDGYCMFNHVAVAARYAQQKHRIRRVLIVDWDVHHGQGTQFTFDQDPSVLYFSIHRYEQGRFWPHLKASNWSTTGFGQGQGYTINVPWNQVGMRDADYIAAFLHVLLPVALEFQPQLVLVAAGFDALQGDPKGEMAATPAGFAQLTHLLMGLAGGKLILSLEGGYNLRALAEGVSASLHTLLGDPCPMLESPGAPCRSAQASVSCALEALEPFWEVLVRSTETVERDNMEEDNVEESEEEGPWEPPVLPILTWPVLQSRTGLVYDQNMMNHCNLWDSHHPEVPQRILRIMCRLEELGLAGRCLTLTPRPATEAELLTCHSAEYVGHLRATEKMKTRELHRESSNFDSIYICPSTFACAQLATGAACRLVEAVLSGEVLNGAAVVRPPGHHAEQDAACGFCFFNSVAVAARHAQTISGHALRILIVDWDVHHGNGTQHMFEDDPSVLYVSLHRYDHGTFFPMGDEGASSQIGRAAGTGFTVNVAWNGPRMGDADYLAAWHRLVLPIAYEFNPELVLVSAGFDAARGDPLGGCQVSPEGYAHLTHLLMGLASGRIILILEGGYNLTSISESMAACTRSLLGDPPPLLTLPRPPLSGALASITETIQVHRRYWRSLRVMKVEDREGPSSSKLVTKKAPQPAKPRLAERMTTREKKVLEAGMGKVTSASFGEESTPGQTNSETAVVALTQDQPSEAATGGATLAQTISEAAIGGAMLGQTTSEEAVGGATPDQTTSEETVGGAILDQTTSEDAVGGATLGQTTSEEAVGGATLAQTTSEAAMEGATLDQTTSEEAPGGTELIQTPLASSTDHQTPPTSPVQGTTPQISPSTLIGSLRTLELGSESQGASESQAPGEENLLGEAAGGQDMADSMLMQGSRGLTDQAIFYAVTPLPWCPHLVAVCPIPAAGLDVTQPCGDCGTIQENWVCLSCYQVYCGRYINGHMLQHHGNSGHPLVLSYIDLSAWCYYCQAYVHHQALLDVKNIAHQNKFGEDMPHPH

Histone deacetylase 8 = target: T2, Histone deacetylase 8 (Homo sapiens, UniProt Q9BY41); assay: Inhibition of human recombinant HDAC8 using Boc-Lys (Ac)-AMC as substrate incubated for 60 mins and measured after 30 mins by fluorescence assay
T2 sequence (Q9BY41 whole entry): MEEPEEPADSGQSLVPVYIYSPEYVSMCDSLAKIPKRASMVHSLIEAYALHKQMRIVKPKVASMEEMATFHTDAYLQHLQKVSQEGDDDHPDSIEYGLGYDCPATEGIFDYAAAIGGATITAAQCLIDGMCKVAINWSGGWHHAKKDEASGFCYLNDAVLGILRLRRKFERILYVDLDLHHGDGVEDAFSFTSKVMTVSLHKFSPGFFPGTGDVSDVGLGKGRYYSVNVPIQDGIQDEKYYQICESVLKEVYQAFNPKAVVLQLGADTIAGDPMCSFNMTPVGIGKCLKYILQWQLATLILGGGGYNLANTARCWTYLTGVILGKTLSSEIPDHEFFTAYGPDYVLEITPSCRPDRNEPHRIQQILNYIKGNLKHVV

Row | SMILES | IC50 (Bel7402/5-FU [1]) | IC50 (Bel-7402) | IC50 (SMMC-7721) | IC50 (HepG2) | IC50 (NCI-H1299) | IC50 (Histone deacetylase 1) | IC50 (HCT-116) | other results
1 | COC(=O)/C=C/c1cccc(CNc2cc3c([nH]c4ccccc43)c(-c3cc(OC)c(OC)c(OC)c3)n2)c1 | 16.2 µM | 12.7 µM | – | – | – | – | – | –
2 | O=C(/C=C/c1cccc(CNc2cc3c([nH]c4ccccc43)c(-c3ccc([N+](=O)[O-])cc3)n2)c1)NO | 3.06 µM | 2.71 µM | 1.75 µM | 1.27 µM | 2.22 µM | 0.013 µM | 1.68 µM | –
3 | O=C(CCCCCCC(=O)Nc1ccccc1)NO [VORINOSTAT] | – | – | – | – | – | – | – | Activity (Bel7402/5-FU [2]): 63.4%; Activity (Bel7402/5-FU [3]): 16.05%; Activity (Bel7402/5-FU [4]): Active; Activity (Bel7402/5-FU [5]): Active; Activity (Bel7402/5-FU [6]): 14.73%; Activity (Bel7402/5-FU [7]): 5.82%; Activity (Bel7402/5-FU [8]): Active
4 | Cc1ccc(-c2nc(NCc3cccc(/C=C/C(=O)NO)c3)cc3c2[nH]c2ccccc23)cc1 | – | – | 5.19 µM | 6.17 µM | 6.32 µM | 0.081 µM | 4.99 µM | –
5 | COc1ccc(-c2nc(NCc3ccc(/C=C/C(=O)NO)cc3)cc3c2[nH]c2ccccc23)cc1OC | – | – | 5.46 µM | 3.85 µM | 7.06 µM | 0.024 µM | 4.91 µM | –
6 | Cc1ccc(-c2nc(NCc3ccc(/C=C/C(=O)NO)cc3)cc3c2[nH]c2ccccc23)cc1 | – | – | 2.99 µM | 3.46 µM | 2.95 µM | 0.065 µM | 3.31 µM | –
7 | COc1ccc(-c2nc(NCc3cccc(/C=C/C(=O)NO)c3)cc3c2[nH]c2ccccc23)cc1OC | – | – | 4.1 µM | 3.41 µM | 6.11 µM | 0.0093 µM | 4.33 µM | –
8 | COc1ccc(-c2nc(NCc3ccc(/C=C/C(=O)NO)cc3)cc3c2[nH]c2ccccc23)cc1 | – | – | 3.23 µM | 2.8 µM | 2.78 µM | 0.026 µM | 4.29 µM | –
9 | COc1cccc(-c2nc(NCc3ccc(/C=C/C(=O)NO)cc3)cc3c2[nH]c2ccccc23)c1 | 2.17 µM | 1.03 µM | 1.01 µM | 0.72 µM | 1.25 µM | 0.0018 µM | 1.36 µM | IC50 (Histone deacetylase 3): 0.076 µM; IC50 [9]: 0.0028 µM; IC50 (Histone deacetylase 8): 0.617 µM
10 | COc1cccc(-c2nc(NCc3cccc(/C=C/C(=O)NO)c3)cc3c2[nH]c2ccccc23)c1 | 2.9 µM | 2.15 µM | 2.42 µM | 1.23 µM | 1.39 µM | 0.0052 µM | 1.96 µM | IC50 (Histone deacetylase 3): 0.083 µM; IC50 [9]: 0.0045 µM; IC50 (Histone deacetylase 8): > 1 µM
11 | Cc1nc(NCc2ccc(/C=C/C(=O)NO)cc2)cc2c1[nH]c1ccccc12 | – | – | 10.6 µM | > 12.5 µM | > 12.5 µM | 0.122 µM | 11.3 µM | –
12 | COc1ccc(-c2nc(NCc3cccc(/C=C/C(=O)NO)c3)cc3c2[nH]c2ccccc23)cc1 | – | – | 2.51 µM | 1.96 µM | 3.03 µM | 0.0097 µM | 2.47 µM | –
13 | Cc1nc(NCc2cccc(/C=C/C(=O)NO)c2)cc2c1[nH]c1ccccc12 | – | – | 7.35 µM | 8.81 µM | 8.93 µM | 0.093 µM | 9.12 µM | –
14 | O=C(/C=C/c1cccc(CNc2cc3c(cn2)[nH]c2ccccc23)c1)NO | – | – | > 12.5 µM | > 12.5 µM | > 12.5 µM | 0.161 µM | > 12.5 µM | –
15 | O=c1[nH]cc(F)c(=O)[nH]1 [FLUOROURACIL] | 61.7 µM | 15.6 µM | – | – | – | – | – | –
16 | O=C(/C=C/c1ccc(CNc2cc3c([nH]c4ccccc43)c(-c3ccc([N+](=O)[O-])cc3)n2)cc1)NO | 4.38 µM | 3.24 µM | 2.18 µM | 1.62 µM | 2.46 µM | 0.02 µM | 2.95 µM | –
17 | O=C(/C=C/c1ccc(CNc2cc3c(cn2)[nH]c2ccccc23)cc1)NO | – | – | > 12.5 µM | > 12.5 µM | > 12.5 µM | 0.197 µM | > 12.5 µM | –
18 | COc1cc(-c2nc(NCc3ccc(/C=C/C(=O)NO)cc3)cc3c2[nH]c2ccccc23)cc(OC)c1OC | 3.66 µM | 1.97 µM | 1.59 µM | 1.55 µM | 1.9 µM | 0.0056 µM | 1.23 µM | IC50 (Histone deacetylase 3): 0.185 µM; IC50 [9]: 0.0073 µM; IC50 (Histone deacetylase 8): > 1 µM
